Several values for one entry are separate records, joined by “and”; a condition that tells them apart may be missing. Identical values can stand only once.
Columns and labels:
[1] = molecular target: T1, 3-oxo-5-alpha-steroid 4-dehydrogenase 2 (Homo sapiens, UniProt P31213); experiment: Inhibition against 5 alpha R-2 in human prostate homogenate relative to finasteride; assay type: tissue-based, Prostate gland
T1 sequence (P31213 whole entry): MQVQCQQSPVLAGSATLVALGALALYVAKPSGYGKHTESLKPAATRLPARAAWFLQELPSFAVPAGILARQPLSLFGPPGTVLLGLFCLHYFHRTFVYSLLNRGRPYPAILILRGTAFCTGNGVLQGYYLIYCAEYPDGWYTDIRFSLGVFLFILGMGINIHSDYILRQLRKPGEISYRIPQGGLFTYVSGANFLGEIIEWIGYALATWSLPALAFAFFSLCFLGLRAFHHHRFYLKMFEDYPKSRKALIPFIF

[2] = molecular target: T1, 3-oxo-5-alpha-steroid 4-dehydrogenase 2; experiment: Inhibitory activity against 5-alpha Reductase-2 on human prostate homogenates from surgically derived benign hyperplastic tissue; assay type: tissue-based, Prostate gland
Outline: (§1)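 Benign hyperplastic human prostate tissue, stored at -80 °C, was homogenized near 0 °C in 50 mM TRIS pH 7.4 with salts, nicotinamide and sucrose, spun at 200g, and the combined supernatants were used. Homogenate (0.1 mg protein) was incubated with 30 nM testosterone (9% [3H]) and 0.3 mM NADPH for 30 min at 37 °C, with the inhibitor added alongside the substrate. Inhibitor range was 10⁻¹⁰–10⁻⁵ M. DHT conversion was read by TLC and scintillation, in duplicate.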

[3] = molecular target: T2, 3-oxo-5-alpha-steroid 4-dehydrogenase 1 (Homo sapiens, UniProt P18405); experiment: (§2) Inhibitory activity against human 5-alpha Reductase-1 expressed in DU-145 cells; assay type: cell-based
T2 sequence (P18405 whole entry): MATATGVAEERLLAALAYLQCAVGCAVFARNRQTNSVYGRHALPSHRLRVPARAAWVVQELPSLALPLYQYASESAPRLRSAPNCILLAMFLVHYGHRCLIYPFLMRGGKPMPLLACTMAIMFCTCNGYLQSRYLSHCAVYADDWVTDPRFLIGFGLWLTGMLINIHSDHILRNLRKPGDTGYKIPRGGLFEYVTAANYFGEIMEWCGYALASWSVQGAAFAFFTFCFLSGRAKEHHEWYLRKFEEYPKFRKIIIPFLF
Outline: (§3)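 DU-145 cells (passage 60–90) were plated at 100 000 cells/well and left to adhere for 24 h. Inhibitors were prepared in ethanol, diluted in phenol-red-free MEM and tested at five doses, 10⁻⁹–10⁻⁵ M, with 5 nM [3H]androstenedione. After 6 h at 37 °C in 5% CO2, the medium was extracted with ethyl acetate and analysed by TLC and scintillation.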

[4] = molecular target: T1, 3-oxo-5-alpha-steroid 4-dehydrogenase 2; experiment: Tested against 5 alpha R-2 on human prostate homogenate from surgically derived benign hyperplastic tissue in experiment 1; assay type: tissue-based, Prostate gland; outline: as §1
[5] = molecular target: T1, 3-oxo-5-alpha-steroid 4-dehydrogenase 2; experiment: Tested against 5 alpha R-2 on human prostate homogenate from surgically derived benign hyperplastic tissue in experiment 2; assay type: tissue-based, Prostate gland; outline: as §1
[6] = molecular target: T1, 3-oxo-5-alpha-steroid 4-dehydrogenase 2; experiment: Tested against 5 alpha R-2 on human prostate homogenate from surgically derived benign hyperplastic tissue in experiment 3; assay type: tissue-based, Prostate gland; outline: as §1
[7] = molecular target: T1, 3-oxo-5-alpha-steroid 4-dehydrogenase 2; experiment: Inhibition against 5 alpha R-2 in human prostate homogenate compared with finasteride in experiment 1; assay type: tissue-based, Prostate gland; outline: as §1
[8] = molecular target: T1, 3-oxo-5-alpha-steroid 4-dehydrogenase 2; experiment: Inhibition against 5 alpha R-2 in human prostate homogenate compared with finasteride in experiment 2; assay type: tissue-based, Prostate gland; outline: as §1
[9] = molecular target: T1, 3-oxo-5-alpha-steroid 4-dehydrogenase 2; experiment: Inhibition against 5 alpha R-2 in human prostate homogenate compared with finasteride in experiment 3; assay type: tissue-based, Prostate gland; outline: as §1
[10] = molecular target: T1, 3-oxo-5-alpha-steroid 4-dehydrogenase 2; experiment: TInhibitory activity against 5-alpha Reductase-2 on human prostate homogenates from surgically derived benign hyperplastic tissue in experiment 2; assay type: tissue-based, Prostate gland; outline: as §1
[11] = molecular target: T1, 3-oxo-5-alpha-steroid 4-dehydrogenase 2; experiment: Inhibitory activity against 5-alpha Reductase-2 on human prostate homogenates from surgically derived benign hyperplastic tissue in experiment 1; assay type: tissue-based, Prostate gland; outline: as §1
[12] = molecular target: 3-oxo-5-alpha-steroid 4-dehydrogenase 1 (Homo sapiens, UniProt P18405); experiment: as §2; assay type: cell-based; outline: as §3; remark: listed apart in the source

SMILES | IC50 [1] | IC50 [2] | IC50 [3] | also measured
C[C@]12CC[C@H]3[C@@H](CCC4CC(=O)C=CN43)[C@@H]1CCC2=O (some centres not stated) | 2.4 nM | 46000 nM |  | 
C[C@]12CC=C3[C@@H](CCC4=CC(=O)CCN43)C1CCC2=O.C[C@]12CCC3=C(CCC4=CC(=O)CCN43)C1CCC2=O (stereo in doubt; 4a:4b(5:1)) | 4.1 nM | 4600 nM | 263 nM | 
C[C@]12CC[C@H]3[C@@H](CCC4=CC(=O)CCN43)[C@@H]1CCC2=O | 3.5 nM | 4400 nM | 299 nM | 
C[C@]12CC=C3[C@@H](CCC4=CC(=O)CCN43)C1CCC2=O.C[C@]12CCC3=C(CCC4=CC(=O)CCN43)C1CCC2=O (stereo in doubt; 4a) | 3.4 nM |  |  | 
C[C@]12CC=C3C4=C(CCC3[C@@H]1CCC2=O)NCCC4=O.C[C@]12CCC3=C(CCC4=C3C(=O)CCN4)[C@@H]1CCC2=O (stereo in doubt; 27c) | 6.1 nM | > 100000 nM | > 100000 nM | 
CC(C)(C)NC(=O)[C@H]1CC[C@H]2C3=C(CC[C@]12C)N1CCC(=O)C=C1CC3.CC(C)(C)NC(=O)[C@H]1CC[C@H]2C3CCC4=CC(=O)CCN4C3=CC[C@]12C (some centres not stated) |  |  | 127 nM | IC50 [4]: 10.2 nM; IC50 [5]: 7.3 nM; IC50 [6]: 150 nM; IC50 [7]: 2.2 nM and 3.4 nM; IC50 [8]: 5.7 nM and 3.1 nM; IC50 [9]: 4.3 nM; IC50 [10]: 122 nM; IC50 [11]: 37 nM
C[C@]12CC[C@H]3[C@@H](CCC4=CC(=O)CCN43)[C@@H]1CC[C@@H]2O | 2.7 nM | 4200 nM | 409 nM | 
CC(C)(C)NC(=O)[C@H]1CC[C@H]2[C@@H]3CC[C@H]4NC(=O)C=C[C@]4(C)[C@H]3CC[C@]12C [FINASTERIDE] |  | 3 nM |  | IC50 [12]: 42 nM
C[C@]12CC=C3[C@@H](CCC4=CC(=O)CCN43)C1CC[C@@H]2O.C[C@]12CCC3=C(CCC4=CC(=O)CCN43)C1CC[C@@H]2O (some centres not stated) | 3 nM | 2900 nM |  | 
C[C@]12CC[C@H]3[C@@H](CC[C@H]4CC(=O)CCN43)[C@@H]1CCC2=O | 2.9 nM | > 100000 nM | > 100000 nM | 
CC(C)(C)NC(=O)[C@H]1CC[C@H]2[C@@H]3CCC4=CC(=O)CCN4[C@H]3CC[C@]12C | 5.5 nM | 460 nM | 1130 nM | 
C[C@]12CC=C3C4=C(CCC3[C@@H]1CCC2=O)NCCC4=O.C[C@]12CCC3=C(CCC4=C3C(=O)CCN4)[C@@H]1CCC2=O (stereo in doubt; 27b) | 3.8 nM |  |  | 
C=CC(=O)/C=C1/CCC2=C(CC[C@]3(C)C(=O)CC[C@@H]23)N1.C=CC(=O)/C=C1/CCC2C(=CC[C@]3(C)C(=O)CC[C@@H]23)N1 (some centres not stated) | 6.1 nM | > 100000 nM |  | 

— ChEMBL document CHEMBL1130410, “19-nor-10-azasteroids: a novel class of inhibitors for human steroid 5alpha-reductases 1 and 2” (J Med Chem, 1997)
